Measured values from ChEMBL document CHEMBL1125292, “Synthesis of novel 2-phenyl-2H-pyrazolo[4,3-c]isoquinolin-3-ols: topological comparisons with analogues of 2-phenyl-2,5-dihydropyrazolo[4,3-c]quinolin-3(3H)-ones at benzodiazepine receptors” (J Med Chem, 1992).

Molecular target: GABA-A receptor; anion channel
Assay: Concentration to inhibit [3H]flunitrazepam binding to rat cerebral cortical membrane
Summary of the method: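 Rat cerebral cortex homogenized in 50 mM Tris-HCl pH 7.4, centrifuged 20000g 20 min at 4 °C, washed three times, resuspended in 50 volumes. Triplicate incubations with [3H]flunitrazepam (~1 nM final) at 4 °C for 120 min, ended by GF/B filtration and ice-cold buffer washes. Nonspecific binding defined with 10 μM unlabeled flunitrazepam.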

Row | Compound | IC50 [µM]
1 | [O-]c1c2c(nn1-c1ccc(F)cc1)c1ccccc1c[n+]2Cc1ccccc1 | > 2
2 | [O-]c1c2c(nn1-c1ccccc1)c1ccccc1c[n+]2Cc1ccccc1 | > 2
3 | Clc1c2ncc3ccccc3c2nn1-c1ccccc1 | > 2
4 | c1ccc2c(c1)cnc1c3ccccc3[nH]c21 | > 2
5 | O=c1c2ncc3ccccc3c2[nH]n1-c1ccccc1 | > 2
6 | Sc1c2ncc3ccccc3c2nn1-c1ccccc1 | > 2
7 | [O-]c1c2c(nn1-c1ccc(Cl)cc1)c1ccccc1c[n+]2Cc1ccccc1 | > 2
8 | Oc1c2ncc3ccccc3c2nn1-c1ccc(Cl)cc1 | > 2

Now from value to compound:

Row | IC50 [µM] | Compound
9 | > 2 | COc1ccc(-n2nc3c4ccccc4c[n+](Cc4ccccc4)c3c2[O-])cc1
10 | > 2 | COc1ccc(-n2[nH]c3c(ncc4ccccc43)c2=O)cc1
11 | > 2 | O=c1c2ncc3ccccc3c2[nH]n1-c1ccc(F)cc1
12 | 0.0009 | COc1ccc(-n2nc3c4ccccc4[nH]cc-3c2=O)cc1
